The subject of data set [1] is RAW264.7. The data set can be described thus: Antiinflammatory activity in mouse RAW264.7 cells assessed as reduction in LPS-induced nitric oxide production at 1 pM to 100 nM incubated for 2 hrs prior to LPS challenge measured after 24 hrs by Griess assay. In kind it is functional, cell-based. Put shortly: (§1)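 RAW 264.7 macrophages were plated at 1×10^5 per well, grown overnight and washed with PBS. Compounds in water (final 1 pM-100 nM, medium with 2% FCS) were added 2 h at 37 °C before E. coli 0111:B4 LPS, 2.5 µg/mL. TNF-α was sampled at 8 h; IL-6 and nitrite (Griess) at 24 h. ELISA was used for cytokines. Values are % of the LPS + medium value in each experiment. Budesonide was the reference. 2-3 experiments, 6 wells per concentration.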

Data set [2] relates to RAW264.7. The data set can be described thus: Antiinflammatory activity in mouse RAW264.7 cells assessed as reduction in LPS-induced TNF-alpha production at 1 pM to 100 nM incubated for 2 hrs prior to LPS challenge measured after 8 hrs by ELISA. In kind it is functional, cell-based. Put shortly: as §1
In data set [3] the test system is RAW264.7. Nature of the data set: Antiinflammatory activity in mouse RAW264.7 cells assessed as reduction in LPS-induced IL6 production at 1 pM to 100 nM incubated for 2 hrs prior to LPS challenge measured after 24 hrs by ELISA. In kind it is functional, cell-based. Put shortly:
as §1

Data set [4] deals with RAW264.7. Nature of the data set: Cytoprotective activity against H2O2-induced oxidative stress in mouse RAW264.7 cells assessed as cell viability at 100 nM incubated for 2 hrs prior to H2O2 addition measured after 24 hrs by MTT assay (reference value: 68 to 72.8%). In kind it is functional. The conditions noted are these: read-out: Activity.
The test system of data set [5] is RAW264.7. The data set can be described thus: Cytoprotective activity against H2O2-induced oxidative stress in mouse RAW264.7 cells assessed as cell viability at 10 nM incubated for 2 hrs prior to H2O2 addition measured after 24 hrs by MTT assay (reference value: 68 to 72.8%). In kind it is functional. The conditions noted are these: read-out: Activity.
In data set [6] the test system is RAW264.7. Nature of the data set: Cytoprotective activity against H2O2-induced oxidative stress in mouse RAW264.7 cells assessed as cell viability at 1 pM incubated for 2 hrs prior to H2O2 addition measured after 24 hrs by MTT assay (reference value: 68 to 72.8%). In kind it is functional. The conditions noted are these: read-out: Activity.
Data set [7] is described as follows: Cytotoxicity against mouse RAW264.7 cells assessed as cell viability at 10^-8 M after 24 hrs by MTT assay relative to control. The settings on record: read-out: Activity. In kind it is cell-based. Put shortly:
(§2)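 RAW 264.7 cells, seeded at 1×10^4 cells/mL and incubated 24 h, were exposed to compound from 1 pM to 100 nM. Viability was read by MTT (final 0.5 mg/mL, 1 h at 37 °C), with formazan dissolved in DMSO and OD at 570 nm. Results are compared with medium-only cells.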

The nature of data set [8]: Cytotoxicity against mouse RAW264.7 cells assessed as cell viability at 10^-7 M after 24 hrs by MTT assay relative to control. In kind it is cell-based. The settings on record: read-out: Activity. Put shortly:
as §2

Data set [9] can be described thus: Cytotoxicity against mouse RAW264.7 cells assessed as cell viability at 10^-9 M after 24 hrs by MTT assay relative to control. In kind it is cell-based. The conditions noted are these: read-out: Activity. Put shortly:
as §2

A short description of data set [10]: Cytotoxicity against mouse RAW264.7 cells assessed as cell viability at 10^-11 M after 24 hrs by MTT assay relative to control. In kind it is cell-based. The settings on record: read-out: Activity. Put shortly: as §2
Data set [11] in a line: Cytotoxicity against mouse RAW264.7 cells assessed as cell viability at 10^-10 M after 24 hrs by MTT assay relative to control. The settings on record: read-out: Activity. In kind it is cell-based. Put shortly:
as §2

Data set [12] in a line: Cytotoxicity against mouse RAW264.7 cells assessed as cell viability at 10^-12 M after 24 hrs by MTT assay relative to control. In kind it is cell-based. The settings on record: read-out: Activity. Put shortly:
as §2

Data set [13] deals with RAW264.7. Nature of the data set: Antiinflammatory activity in mouse RAW264.7 cells assessed as reduction in LPS-induced TNF-alpha production at 100 pM to 100 nM incubated for 2 hrs prior to LPS challenge measured after 8 hrs by ELISA. In kind it is functional, cell-based. Put shortly: as §1
In data set [14] the test system is RAW264.7. The data set can be described thus: Antiinflammatory activity in mouse RAW264.7 cells assessed as reduction in LPS-induced IL-6 production at 100 pM to 100 nM incubated for 2 hrs prior to LPS challenge measured after 24 hrs by ELISA. In kind it is functional, cell-based. Put shortly:
as §1

For data set [15], the system named is RAW264.7. The data set can be described thus: Cytoprotective activity against H2O2-induced oxidative stress in mouse RAW264.7 cells assessed as decrease in LDH release at 1 pM incubated for 2 hrs prior to H2O2 addition by colorimetric assay relative to control. In kind it is functional. The arrangement: scale not given: the % may be the effect or the level left. Put shortly: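 RAW 264.7 cells were seeded and pretreated with compound before H2O2 100 µM, in serum-free medium. Collected medium was centrifuged and incubated with reaction mix 30 min at room temperature. LDH was measured as NADH formation by colorimetric read at 490 nm. n = 8-10 replicates per concentration.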

Data set [16] deals with RAW264.7. Nature of the data set: Cytoprotective activity against H2O2-induced oxidative stress in mouse RAW264.7 cells assessed as decrease in LDH release at 1 pM incubated for 2 hrs prior to H2O2 addition by colorimetric assay relative to control. The arrangement: scale not given: the % may be the effect or the level left.
The subject of data set [17] is RAW264.7. Nature of the data set: Antiinflammatory activity in mouse RAW264.7 cells assessed as reduction in LPS-induced TNF-alpha production at 1 nM incubated for 2 hrs prior to LPS challenge measured after 8 hrs by ELISA. In kind it is functional. Put shortly: as §1
Data set [18] has as its system RAW264.7. Nature of the data set: Antiinflammatory activity in mouse RAW264.7 cells assessed as reduction in LPS-induced IL-6 production at 1 nM incubated for 2 hrs prior to LPS challenge measured after 24 hrs by ELISA. In kind it is functional. Put shortly:
as §1

Data set [19] concerns RAW264.7. Nature of the data set: Antiinflammatory activity in mouse RAW264.7 cells assessed as reduction in LPS-induced TNF-alpha production at 100 pM incubated for 2 hrs prior to LPS challenge measured after 8 hrs by ELISA. In kind it is functional. Put shortly:
as §1

Data set [20] relates to RAW264.7. Nature of the data set: Antiinflammatory activity in mouse RAW264.7 cells assessed as reduction in LPS-induced nitric oxide production at 1 nM incubated for 2 hrs prior to LPS challenge measured after 24 hrs by Griess assay. In kind it is functional. Put shortly:
as §1

Data set [21] has as its system RAW264.7. Nature of the data set: Antiinflammatory activity in mouse RAW264.7 cells assessed as reduction in LPS-induced IL-6 production at 100 pM incubated for 2 hrs prior to LPS challenge measured after 24 hrs by ELISA. In kind it is functional. Put shortly: as §1
Data set [22] has as its system RAW264.7. The data set can be described thus: Antiinflammatory activity in mouse RAW264.7 cells assessed as reduction in LPS-induced nitric oxide production at 100 pM incubated for 2 hrs prior to LPS challenge measured after 24 hrs by Griess assay. In kind it is functional. Put shortly:
as §1

Data set [23] relates to RAW264.7. The data set can be described thus: Cytoprotective activity against H2O2-induced oxidative stress in mouse RAW264.7 cells assessed as decrease in caspase-3 activity at 1 pM incubated for 4 hrs prior to H2O2 addition measured after 90 mins by caspase-GloR reagent-based luminescence assay relative to control. In kind it is functional. Put shortly:
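RAW 264.7 macrophages were pretreated with compound (1 pM or 1 nM) 4 h before H2O2 100 µM. Medium was replaced with fresh DMEM after 90 min and plates were incubated overnight. Caspase-Glo 3/7 reagent was added and luminescence read after 30 min at room temperature. Mean ± SD, 4-6 replicates.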

The source made the active and inactive calls. No cut-off for these calls is given here.

As for `COc1ccc2c(c1)CCN2CCC(=O)O`, the outcome with RAW264.7 [1], in the data set on RAW264.7 [2] and in the data set on RAW264.7 [3] was inactive. Further, the viability at 0.1 µM in the data set on RAW264.7 [4] came out at 87.1%.
In the case of `COC(=O)CCN1CCc2ccc(C)cc21`, the outcome in the data set with RAW264.7 [1], in the data set on RAW264.7 [2] and in the data set on RAW264.7 [3] was inactive. The viability at 0.01 µM with RAW264.7 [5] came to 87.2%.
For the compound `CC(C)NC(=O)CCN1CCc2cc(Cl)ccc21`, the result in the data set with RAW264.7 [1], in the data set on RAW264.7 [2] and in the data set with RAW264.7 [3] was inactive. Also, in the data set with RAW264.7 [6], the viability at 1 pM turned out to be 95.7%. For the same compound, the viability at 24 h, 0.01 µM in data set [7] was determined as 104%. Besides, the viability at 24 h, 0.1 µM in data set [8] was 103%. In [9], the viability at 24 h, 0.001 µM came to 97.9%. The viability at 24 h, 1e-05 µM in data set [10] was determined as 96.3%. In addition, the viability at 24 h, 0.0001 µM in data set [11] amounted to 98.2%. In addition, the viability at 24 h, 1e-06 µM in [12] was found to be 95.6%.
As for `CC(C)NC(=O)CCN1CCc2ccc(F)cc21`, the result with RAW264.7 [1], with RAW264.7 [2] and with RAW264.7 [3] was inactive. Besides, the viability at 0.1 µM in the data set on RAW264.7 [4] is 86.9%.
As for `c1ccc2c(c1)CCN2` [INDOLINE], the viability at 0.01 µM in the data set on RAW264.7 [5] was determined as 90.4%.
For the compound `Cl.OCCCN1CCc2ccccc21`, the result in the data set on RAW264.7 [13] and in the data set on RAW264.7 [14] was Active. Moreover, the Activity in the data set on RAW264.7 [15] and in the data set with RAW264.7 [16] was 16% each time. Also, the viability at 0.1 µM with RAW264.7 [4] turned out to be 89.8%. Besides, in data set [7], the viability at 24 h, 0.01 µM is 92.3%. Further, in data set [8], the viability at 24 h, 0.1 µM is 94.4%. Further, the viability at 24 h, 0.001 µM in data set [9] was determined as 95.1%. For the same compound, the viability at 24 h, 1e-05 µM in data set [10] worked out at 89.9%. In addition, the viability at 24 h, 0.0001 µM in data set [11] came to 91.6%. Also, the viability at 24 h, 1e-06 µM in [12] is 89.5%.
For the compound `COC(=O)CCC1CNc2ccccc21` (stereo unspecified), the result in the data set with RAW264.7 [17], in the data set with RAW264.7 [18], with RAW264.7 [19], with RAW264.7 [20], with RAW264.7 [21] and with RAW264.7 [22] was Active. In data set [7], the viability at 24 h, 0.01 µM was determined as 94.5%. Further, the viability at 24 h, 0.1 µM in data set [8] was determined as 92.9%. The viability at 24 h, 0.001 µM in data set [9] was 97.1%. In addition, the viability at 24 h, 1e-05 µM in data set [10] worked out at 93.2%. The viability at 24 h, 0.0001 µM in data set [11] stood at 96.6%. Also, the viability at 24 h, 1e-06 µM in data set [12] amounted to 99.5%.
As to `CC(C)NCCCN1CCc2cccc(O)c21.Cc1ccc(S(C)(=O)=O)cc1.Cc1ccc(S(C)(=O)=O)cc1`, the outcome in the data set on RAW264.7 [13] and in the data set with RAW264.7 [14] was inactive.
As for `COc1ccc2c(c1)CCN2CCCNC(C)C.Cl.Cl`, the Activity in the data set with RAW264.7 [17] is 50%; in the data set on RAW264.7 [1], “Dose-dependent effect”; in the data set on RAW264.7 [2] it was “Dose-dependent effect”; in the data set with RAW264.7 [18], 50%; with RAW264.7 [20], 50%. The viability at 0.01 µM in the data set with RAW264.7 [5] stood at 87.1%.
For the compound `CCCC1O[C@@H]2C[C@H]3[C@@H]4CCC5=CC(=O)C=C[C@]5(C)[C@H]4[C@@H](O)C[C@]3(C)[C@]2(C(=O)CO)O1` (stereo partly specified), the result with RAW264.7 [1], in the data set with RAW264.7 [13] and in the data set on RAW264.7 [14] was Active.
`Cc1ccc(S(C)(=O)=O)cc1.Cc1ccc(S(C)(=O)=O)cc1.NCCCN1CCc2cccc(OCc3ccccc3)c21`: in the data set with RAW264.7 [23], the outcome was inactive. The Activity entry in the data set with RAW264.7 [1] and in the data set with RAW264.7 [2] was “Dose-dependent effect” in each case. For the same compound, in the data set on RAW264.7 [4], the viability at 0.1 µM amounted to 79.3%.
With `COC(=O)CCN1CCc2cc(OC)ccc21.Cl`, the results for the Activity in the data set on RAW264.7 [23], in the data set on RAW264.7 [15] and with RAW264.7 [16] were 60%, 16% and 16%, respectively. Further, the outcome with RAW264.7 [1] was Active. Moreover, the viability at 1 pM in the data set on RAW264.7 [6] was found to be 91%.
